Assay results as given in publication PMC6297906 (Computational and Structural Biotechnology Journal, 2018).
Values joined by “and” are separate entries in the source; they are usually repeats but may differ in a detail not shown here. Equal entries are not always repeated.

Tests used:
A549 cells = test: MTT assay, A549; format: cell-based, human; details: read-out: IC50 A549, 72 h treatment
In short: (§1)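 Cells grown in DMEM with 10% FBS, penicillin and streptomycin, seeded at 5 × 10^3 per well for 24 h. Test compound added at 0, 1.56, 3.125, 6.25, 12.5, 25, 50 or 100 μM for 72 h. MTT (5 mg/mL stock) added for 4 h; medium replaced by DMSO; absorbance read at 490 nm for IC50.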

HaCaT cells = test: MTT assay, HaCaT normal cells; format: cell-based, human; details: read-out: IC50 HaCaT, 72 h treatment, normal cell line
In short: as §1

MCF-7 cells = test: MTT assay, MCF-7; format: cell-based, human; details: read-out: IC50 MCF-7, 72 h treatment
In short: as §1

MDA-MB-231 cells [1] = test: MTT assay, MDA-MB-231; format: cell-based, human; details: read-out: IC50 MDA-MB-231, 72 h treatment
In short: as §1

HepG2 cells = test: MTT assay, HepG2; format: cell-based, human; details: read-out: IC50 HepG2, 72 h treatment
In short: as §1

[2] = Octanol/water partition coefficient; format: physicochemical; details: room temperature
In short: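 Lipophilicity taken as Po/w = Ao/Aw. Test compound concentrations in the octanol and water phases measured from electronic absorption spectra.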

MDA-MB-231 cells [3] = test: FITC-conjugated gelatin invasion assay; format: cell-based, human; details: 5 μM, 24 h
In short: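 MDA-MB-231 cells (2 × 10^5 per well) treated with 0 or 5 μM test compound, plated on FITC-gelatin-coated coverslips, and incubated 24 h at 37 °C. Gelatin degradation (dark holes) imaged by laser confocal microscopy; invasive percentage derived. Means ± SEM; one-way ANOVA versus control.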

MDA-MB-231 cells [4] = test: TUNEL assay; format: cell-based, human; details: 20 μM
In short: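 MDA-MB-231 cells given test compound (0, 10, 20 μM). Fixed in 4% p-formaldehyde in PBS 30 min; permeabilised with 0.3% Triton X-100 in PBS (25 °C, 8 min). TUNEL reaction mixture applied 1 h, then DAPI (0.5 μg/mL, 37 °C, 8 min) in the dark. Read by fluorescence microscopy.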

[5] = tested on: transgenic Tg(fli1a:EGFP) zebrafish embryos; test: Angiogenic effect in vivo, transgenic zebrafish embryos; details: 5.0 μM, compared with PTK787
MDA-MB-231 cells [6] = test: Immunofluorescence of paxillin and F-actin; format: cell-based, human; details: 5 and 10 μM, 24 h
In short: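 MDA-MB-231 cells on cover glass, exposed to test compound (0, 5, 10 μM) for 24 h, then fixed in 4% formaldehyde 25 min and blocked in 5% BSA 30 min. Stained with rabbit monoclonal anti-paxillin (1:100, 60 min), Alexa Fluor 488 anti-rabbit (1:200, 30 min), rhodamine phalloidin for F-actin (1:100, 30 min) and DAPI (0.5 μg/mL, 8 min). PBS washes between steps; confocal imaging.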

HUVECs = test: Tube formation assay; format: cell-based; details: 5 and 10 μM, 6 h, VEGF 200 ng/mL
In short: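 Matrigel thawed at 4 °C for 24 h, coated into prechilled wells and set at 37 °C for at least 60 min. HUVECs (3 × 10^4) plated in DMEM with VEGF (200 ng/mL) plus test compound (0, 5, 10 μM) for 6 h at 37 °C. Tube networks imaged and analysed.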

[7] = tested on: MDA-MB-231 cells in zebrafish xenografts; test: Zebrafish xenograft breast cancer model; format: in vivo; details: 5 μM, 72 h
In short: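 DiI-labelled MDA-MB-231 cells (10^7 cells/mL; 50–500 cells) microinjected into the perivitelline space near the SIVs of Tg(fli1:EGFP) zebrafish embryos at 48 hpf. Xenografted fish kept 10 per well in 2 mL aquaculture water with 0 or 5 μM test compound for 72 h. Fluorescence imaging every 24 h; n = 10/group.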

MDA-MB-231 cells [8] = test: Wound-healing assay; format: cell-based, human; details: 72 h
In short: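 MDA-MB-231 cells (1 × 10^5/well) grown to >85% confluence, then scratched with a pipette tip. Treated with test compound (0, 2, 4 μM). The same field imaged every 24 h. Migration rate taken as scratch filling, averaged over 10 fields; N = 8. Means ± SEM; one-way ANOVA.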

MDA-MB-231 cells [9] = test: Comet assay; format: cell-based, human; details: 5 and 10 μM

Compound | IC50 (A549 cells) | IC50 (MCF-7 cells) | IC50 (MDA-MB-231 cells [1]) | IC50 (HepG2 cells) | logPo/w [2] | IC50 (HaCaT cells) | invasive capability (FITC-gelatin degradation) (MDA-MB-231 cells [3]) | apoptotic cells (TUNEL) (MDA-MB-231 cells [4]) | ISV formation inhibition [5] | quantity of paxillin (focal adhesions) (MDA-MB-231 cells [6]) | stress fibers (F-actin) (MDA-MB-231 cells [6]) | tube formation of HUVECs (HUVECs) | metastasis of MDA-MB-231 cells into blood vessels [7] | number of MDA-MB-231 cells in zebrafish (proliferation) ([7]; versus control) | total area of SIV (tumor angiogenesis) ([7]; versus control) | wound-healing rate (MDA-MB-231 cells [8]; 2 μM, versus control) | wound-healing rate (MDA-MB-231 cells [8]; 4 μM) | endogenous DSBs (olive tail moment, comet assay) (MDA-MB-231 cells [9]) | percentage of γH2AX focal positive cells (MDA-MB-231 cells [9]; 24 h)
N.N.[Cl][Pt][Cl] [Cis-platin, cisplatin, reference compound] | 21.1 ± 0.2 µM | 86.6 ± 5.9 µM | 20.9 ± 1.9 µM | 15.5 ± 0.4 µM | – | 7.1 ± 0.5 µM | – | – | – | – | – | – | – | – | – | – | – | – | –
[Ru(bpy)2(7-BEDPPZ)](ClO4)2 [Ru(bpy)2BEDPPZ] | 20 ± 0.7 µM | 74.9 ± 3.5 µM | ~17.2 µM and 17.2 µM | 97.5 ± 4.4 µM | −0.87 | 47.2 ± 2.6 µM | markedly suppressed | many apoptotic cells were observed | more effectively inhibited ISV formation than PTK787 | decreased quantity of paxillins | inhibited | inhibited notably | scarce MDA-MB-231 cells were found in the blood vessel | notably reduced | obviously less than that in the control group | less than half of the control group | further decreased | extremely increased | obviously increased
[Ru(bpy)2(7-CH3-DPPZ)](ClO4)2 [Ru(bpy)2MDPPZ] | 93.3 ± 4.1 µM | 9.7 ± 6.1 µM | > 100 µM | > 100 µM | −2.17 | > 100 µM | – | – | – | – | – | – | – | – | – | – | – | – | –

The next lines start with results.

IC50 (A549 cells) | IC50 (MCF-7 cells) | IC50 (MDA-MB-231 cells [1]) | IC50 (HepG2 cells) | logPo/w [2] | Compound | IC50 (HaCaT cells) | invasive capability (FITC-gelatin degradation) (MDA-MB-231 cells [3]) | apoptotic cells (TUNEL) (MDA-MB-231 cells [4]) | ISV formation inhibition [5] | quantity of paxillin (focal adhesions) (MDA-MB-231 cells [6]) | stress fibers (F-actin) (MDA-MB-231 cells [6]) | tube formation of HUVECs (HUVECs) | metastasis of MDA-MB-231 cells into blood vessels [7] | number of MDA-MB-231 cells in zebrafish (proliferation) ([7]; versus control) | total area of SIV (tumor angiogenesis) ([7]; versus control) | wound-healing rate (MDA-MB-231 cells [8]; 2 μM, versus control) | wound-healing rate (MDA-MB-231 cells [8]; 4 μM) | endogenous DSBs (olive tail moment, comet assay) (MDA-MB-231 cells [9]) | percentage of γH2AX focal positive cells (MDA-MB-231 cells [9]; 24 h)
32.5 ± 1.6 µM | > 100 µM | > 100 µM | 23 ± 1.1 µM | −1.65 | [Ru(bpy)2(DPPN)](ClO4)2 [Ru(bpy)2BnDPPZ] | > 100 µM | – | – | – | – | – | – | – | – | – | – | – | – | –
> 100 µM | > 100 µM | > 100 µM | > 100 µM | −1.87 | [Ru(bpy)2DPPZ](ClO4)2 | > 100 µM | – | – | – | – | – | – | – | – | – | – | – | – | –
